IC50 and Activity data for 16 compounds are collected here from ChEMBL document CHEMBL1140911, “Semisynthesis, biological activity, and molecular modeling studies of C-ring-modified camptothecins” (J Med Chem, 2009).

For one experiment, the system named is NCI-H460. Kind of experiment: Antiproliferative activity against human NCI-H460 cells after short term exposure for 1 hr measured after 72 hrs in drug-free medium. It is filed as functional, cell-based. The essentials:
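NCI-H460 human NSCLC cells grown in RPMI 1640 with 10% FCS. IC50 is the concentration giving 50% decrease in cell growth relative to untreated control.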

The target in experiment [1] is T1, DNA topoisomerase 1 (Homo sapiens) (UniProt P11387).
T1 sequence (whole entry): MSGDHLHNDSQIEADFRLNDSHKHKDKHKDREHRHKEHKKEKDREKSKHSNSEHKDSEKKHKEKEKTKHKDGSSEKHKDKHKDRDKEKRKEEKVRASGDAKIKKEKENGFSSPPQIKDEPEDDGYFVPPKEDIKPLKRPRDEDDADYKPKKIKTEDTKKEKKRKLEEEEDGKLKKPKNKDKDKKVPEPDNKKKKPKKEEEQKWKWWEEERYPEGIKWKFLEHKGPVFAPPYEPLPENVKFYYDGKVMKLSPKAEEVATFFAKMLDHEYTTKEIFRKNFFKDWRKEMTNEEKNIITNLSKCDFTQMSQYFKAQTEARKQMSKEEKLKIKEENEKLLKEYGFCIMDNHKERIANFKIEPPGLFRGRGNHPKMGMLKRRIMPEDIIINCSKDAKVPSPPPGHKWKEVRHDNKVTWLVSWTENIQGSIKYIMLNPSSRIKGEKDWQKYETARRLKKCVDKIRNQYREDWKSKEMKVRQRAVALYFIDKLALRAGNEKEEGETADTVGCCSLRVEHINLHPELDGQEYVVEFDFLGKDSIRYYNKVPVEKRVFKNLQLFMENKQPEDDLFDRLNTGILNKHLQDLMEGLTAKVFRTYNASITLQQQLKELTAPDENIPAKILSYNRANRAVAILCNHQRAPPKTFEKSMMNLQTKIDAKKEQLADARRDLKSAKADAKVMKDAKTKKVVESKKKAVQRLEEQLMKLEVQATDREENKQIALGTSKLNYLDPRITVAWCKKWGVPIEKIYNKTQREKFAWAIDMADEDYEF
Kind of experiment: Induction of human recombinant topoisomerase 1-mediated SV40 DNA cleavage at 1 to 50 uM after 30 mins by PAGE. Summed up: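 Substrate was a gel-purified 751-bp BamHI-EcoRI SV40 DNA fragment, uniquely 3′-end labeled (20 000 cpm/sample). It was reacted with full-length human recombinant topo I and drug at 1, 10 and 50 µM in 10 mM Tris-HCl pH 7.6, 150 mM KCl, 5 mM MgCl2, 15 µg/mL BSA, 0.1 mM DTT, 30 min at 37 °C. Stopped with 0.5% SDS/0.3 mg/mL proteinase K, 45 min, 42 °C. Run on denaturing 8% polyacrylamide gel and quantified by phosphorimaging. Band intensity was compared with SN38 reference.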

Where a name gives a salt, the structure may show the parent alone. Calls of active or inactive are those of the source. No cut-off for these calls is given here.

The term IC50 denotes the concentration that gives 50% inhibition. In the experiment with NCI-H460, `CC[C@@]1(O)C(=O)OCc2c1cc1n(c2=O)[C@@H](N=[N+]=[N-])c2cc3ccccc3nc2-1` registered an IC50 of 11.5 µM.
Compound `CC[C@@]1(O)C(=O)OCC2=C1C=C1c3nc4ccccc4cc3C3NN=C2N13` (mixture of isomers) came in with an IC50 with NCI-H460 of 46.8 µM. In addition, in experiment [1], the outcome was Active.
The compound `CCc1c2c(nc3ccc(O)cc13)-c1cc3c(c(=O)n1C2)COC(=O)[C@]3(O)CC` [7-ETHYL-10-HYDROXYCAMPTOTHECIN] displayed an IC50 in the experiment on NCI-H460 of 0.13 µM. For the same compound, the outcome in experiment [1] was Active.
Regarding `CC[C@@]1(O)C(=O)OCc2c1cc1n(c2=O)[C@@H](N(NC(=O)OC(C)(C)C)C(=O)OC(C)(C)C)c2cc3ccccc3nc2-1`, the IC50 with NCI-H460 is greater than 173 µM.
In the experiment with NCI-H460, `CC[C@@]1(O)C(=O)OCc2c1cc1n(c2=O)C(N)c2cc3ccccc3nc2-1` (stereo not given in full) returned an IC50 of 30 µM. For the same compound, the result in experiment [1] was Active.
Compound `CC[C@@]1(O)C(=O)OCc2c1cc1n(c2=O)[C@H](F)c2cc3ccccc3nc2-1` displayed an IC50 in the experiment on NCI-H460 of 56 µM. Also, the outcome in experiment [1] was Active.
Compound `CC[C@@]1(O)C(=O)OCc2c1cc1n(c2=O)C(C)c2cc3ccccc3nc2-1` (mixture of isomers) showed an IC50 with NCI-H460 of 5.9 µM. The result in experiment [1] was Active.
Taken in the same sequence, the figures for `CC[C@@]1(O)C(=O)OCc2c1cc1n(c2=O)[C@@H](F)c2cc3ccccc3nc2-1` were 56 µM and “Active”.
`CC[C@@]1(O)C(=O)OCc2c1cc1n(c2=O)[C@H](N(NC(=O)OC(C)(C)C)C(=O)OC(C)(C)C)c2cc3ccccc3nc2-1` yielded an IC50 in the experiment with NCI-H460 of 77 µM. Besides, in experiment [1], the outcome was Active.
Compound `CC[C@@]1(O)C(=O)OCc2c1cc1n(c2=O)C(N=[N+]=[N-])(N=[N+]=[N-])c2cc3ccccc3nc2-1` (stereo not given in full) displayed an IC50 in the experiment on NCI-H460 of 9.3 µM.
In turn, `CC[C@@]1(O)C(=O)OCc2c1cc1n(c2=O)C(CCCO)c2cc3ccccc3nc2-1` (mixture of isomers) had an IC50 in the experiment on NCI-H460 of 16 µM.
In the experiment with NCI-H460, `CC[C@@]1(O)C(=O)OCc2c1cc1n(c2=O)[C@@H](N(NC(=O)OCc2ccccc2)C(=O)OCc2ccccc2)c2cc3ccccc3nc2-1` showed an IC50 of 85 µM.
`CC[C@@]1(O)C(=O)OCc2c1cc1c3nc4ccccc4cc3c3nnc2n13` came in with an IC50 in the experiment on NCI-H460 of 10.6 µM. Further, the outcome in experiment [1] was Active.
In turn, `CC[C@@]1(O)C(=O)OCc2c1cc1n(c2=O)Cc2cc3c(CN(C)C)c(O)ccc3nc2-1` [TOPOTECAN HYDROCHLORIDE] had an IC50 in the experiment on NCI-H460 of 0.61 µM.
As for `CC[C@@]1(O)C(=O)OCc2c1cc1n(c2=O)[C@H](N(NC(=O)OCc2ccccc2)C(=O)OCc2ccccc2)c2cc3ccccc3nc2-1`, in the experiment with NCI-H460, it took 60 µM to reach half-maximal inhibition (IC50).
On to `CC[C@@]1(O)C(=O)OCc2c1cc1n(c2=O)[C@H](N=[N+]=[N-])c2cc3ccccc3nc2-1`, for which, in the experiment with NCI-H460, 6.7 µM corresponded to half-maximal inhibition (IC50). For the same compound, the result in experiment [1] was Active.
